According to ChEMBL document CHEMBL1147977, “UDP acting at P2Y6 receptors is a mediator of microglial phagocytosis” (2007):
Active and inactive are the calls of the source. No cut-off for these calls is given here.

Tests used:
Neuron [1] = assay: Increase in UTP level in Wistar rat hippocampal neuron at 100 uM after 1 hr by HPLC in presence of ARL67156
Hippocampus [2] = assay: Upregulation of P2Y6 receptor mRNA signals in Wistar rat hippocampal CA3 region assessed as increase in number of microglia by in situ hybridization after 3 days; format: functional, tissue-based
Method in brief: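 Rats given 10 mg kg⁻¹ i.p.; 3 days later hippocampal sections probed by in situ hybridization with P2Y₆ antisense RNA probe, then stained with anti-Iba1 to identify microglia bearing receptor mRNA in CA3.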

Hippocampus [3] = assay: Induction of neuronal loss in Wistar rat hippocampal CA1 region assessed as increase in number of microglia by immunohistochemical analysis; format: functional, tissue-based
Method in brief: (§1)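 Rats given 10 mg kg⁻¹ i.p.; 72 h later hippocampal sections double-stained with anti-NeuN (neurons) and anti-Iba1 (microglia) to assess CA1 and CA3 neuronal loss and microglial number.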

Hippocampus [4] = assay: Induction of neuronal loss in Wistar rat hippocampal CA3 region assessed as increase in number of microglia by immunohistochemical analysis; format: functional, tissue-based
Method in brief: as §1

Neuron [5] = assay: Increase in UTP level in Wistar rat hippocampal neuron at 10 mg/kg, ip by microdialysis; format: functional, organism-based; parameters: dose 10 mg/kg; conditions: Hippocampus, TDE = time-dependent effect
Microglia [6] = assay: Reversal of increase drug-induced phagocytosis in Wistar rat microglia assessed as uptake of microspheres by FACS in presence of MRS2578; format: functional, cell-based
Method in brief: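 Microglia incubated 20 min with supernatant from hippocampal neurons treated ±100 μM kainate for 1 h, with or without 1 μM antagonist; fluorescent latex bead uptake measured by flow cytometry; at least four independent experiments.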

Microglia [7] = assay: Increase in P2Y6 receptor protein expression in Wistar rat microglia; format: functional, cell-based
Method in brief: (§2)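 Rats given 10 mg kg⁻¹ i.p.; brain sections immunostained for P2Y₆ receptor and co-stained for microglia (OX42), astrocytes (GFAP) or neurons (NeuN) to assess colocalization.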

Hippocampus [8] = assay: Reversal of drug-induced phagocytosis in Wistar rat hippocampal CA3 region assessed as increase in number of microglia at 10 mg/kg, ip in presence of MRS2578; format: functional, organism-based; parameters: dose 10 mg/kg
Method in brief: (§3)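 Rats given 10 mg kg⁻¹ i.p.; fluorescent microspheres injected into hippocampal CA3, antagonist injected into CA3 (antisense/mismatch oligonucleotide into third ventricle); microspheres taken up or attached by anti-Iba1-stained microglia counted by confocal microscopy; ANOVA with Scheffe test.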

Rattus norvegicus = assay: Increase in P2Y6 receptor protein expression in Wistar rat brain at 10 mg/kg, ip after 72 hrs by Western blotting; format: functional, organism-based; parameters: dose 10 mg/kg
Method in brief: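 Rats given 10 mg kg⁻¹ i.p. (saline-injected controls); brains removed 72 h later and hippocampal P2Y₆ receptor protein quantified by western blot; 8 control and 7 treated experiments.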

Astrocyte = assay: Increase in P2Y6 receptor protein expression in Wistar rat astrocytes; format: functional, cell-based
Method in brief: as §2

Neuron [9] = assay: Induction of neuronal loss in Wistar rat neurons at 10 mg/kg, ip after 2-3 days; format: functional, organism-based; parameters: dose 10 mg/kg
Neuron [10] = assay: Increase in P2Y6 receptor protein expression in Wistar rat neurons; format: functional, cell-based
Method in brief: as §2

Hippocampus [11] = assay: Induction of phagocytosis in Wistar rat hippocampal CA3 region assessed as increase in number of microglia at 10 mg/kg, ip; format: functional, organism-based; parameters: dose 10 mg/kg
Method in brief: as §3

Microglia [12] = assay: Increase in phagocytosis in Wistar rat microglia assessed as uptake of microspheres by FACS; format: functional, cell-based
Method in brief: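 Cultured primary rat microglia incubated 20 min with fluorescent latex beads plus agonist (5–1,000 μM); bead uptake quantified by flow cytometry; three experiments.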

[13] = Induction of phagocytosis in Wistar rat microglia assessed as uptake of microspheres at 100 uM after 20 mins by FACS; format: functional
Method in brief: (§4)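 Rat primary cultured microglia incubated with agonist for 20 min, with UDP tested at 5–1,000 μM, in the presence of fluorescent latex microspheres. Bead uptake is quantified by FACS, and results are expressed relative to uptake with 100 μM UDP alone. Values are means ± s.e.m. of about three or four experiments.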

[14] = target: P2Y purinoceptor 6 (Rattus norvegicus) (UniProt Q63371); assay: Effect on P2Y6 receptor-mediated cell motility in Wistar rat microglia assessed as formation of lamellipodia-like membrane ruffles at 10 uM after 5 mins
Method in brief: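 Cultured primary rat microglia stimulated 5 min with agonist, then fixed, permeabilized and phalloidin-stained; lamellipodia-like membrane ruffles scored by microscopy.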

[15] = target: P2Y purinoceptor 6 (Rattus norvegicus) (UniProt Q63371); assay: Effect on P2Y6 receptor-mediated cell motility in Wistar rat microglia at 100 uM by chemotaxis assay
Method in brief: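 Chemotaxis of cultured primary rat microglia toward agonist (100 μM) assessed in a Dunn chemotaxis chamber.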

Microglia [16] = assay: Reversal of drug-induced of phagocytosis in Wistar rat microglia at 100 uM in presence of suramin; format: functional
Method in brief: (§5)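 Rat primary cultured microglia stimulated with 100 μM UDP, with or without reactive blue 2 (30–100 μM), suramin (300 μM), MRS2578 (0.01–3 μM), thapsigargin (1 μM), staurosporine (5 μM) or U73122 (10 μM). Uptake of fluorescent latex microspheres during the 20-min incubation is quantified by FACS. Values are means ± s.e.m.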

Microglia [17] = assay: Effect on formation of phagosome-like vacuoles in Wistar rat microglia at 100 uM after 5 mins; format: functional, cell-based
Method in brief: (§6)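 Rat primary cultured microglia stimulated for 5 min with 100 μM UDP or 10 μM ATP, then fixed, permeabilized and stained with phalloidin. Membrane ruffles and other actin structures are assessed by microscopy.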

Microglia [18] = assay: Effect on formation of filopodia-like protrusions in Wistar rat microglia at 100 uM after 5 mins; format: functional, cell-based
Method in brief: as §6

Microglia [19] = assay: Effect on formation of phagocytotic cup in Wistar rat microglia at 100 uM after 5 mins; format: functional, cell-based
Method in brief: as §6

[20] = target: P2Y purinoceptor 6 (Rattus norvegicus) (UniProt Q63371); assay: Activity at P2Y6 receptor in Wistar rat microglia assessed as inhibition of intracellular calcium concentration at 100 uM in presence of suramin by ratiometric fura-2 fluorescence method; format: functional, cell-based
Method in brief: (§7)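 Cultured rat primary microglia. Intracellular Ca2+ measured as the change in the 340/380 nm Fura-2 fluorescence ratio after stimulation with 100 μM UDP, alone or with inhibitors. The maximal UDP-alone response is the control, and responses are expressed as percent of control. Values are means ± s.e.m. of 24–36 cells from at least three independent experiments.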

[21] = target: P2Y purinoceptor 6 (Rattus norvegicus) (UniProt Q63371); assay: Effect on P2Y6 receptor-mediated cell motility in Wistar rat microglia assessed as formation of lamellipodia-like membrane ruffles at 100 uM after 5 mins
Method in brief: as §6

Microglia [22] = assay: Reversal of drug-induced phagocytosis in Wistar rat microglia at 100 uM in presence of thapsigargin; format: functional, cell-based
Method in brief: as §5

[23] = target: T1, Cysteinyl leukotriene receptor 1 (Rattus norvegicus) (UniProt Q924T8); assay: Agonist activity at CysLT1 receptor in Wistar rat microglia assessed as increase in intracellular calcium concentration at 30 uM by ratiometric fura-2 fluorescence method; format: functional, cell-based
T1 sequence (whole entry): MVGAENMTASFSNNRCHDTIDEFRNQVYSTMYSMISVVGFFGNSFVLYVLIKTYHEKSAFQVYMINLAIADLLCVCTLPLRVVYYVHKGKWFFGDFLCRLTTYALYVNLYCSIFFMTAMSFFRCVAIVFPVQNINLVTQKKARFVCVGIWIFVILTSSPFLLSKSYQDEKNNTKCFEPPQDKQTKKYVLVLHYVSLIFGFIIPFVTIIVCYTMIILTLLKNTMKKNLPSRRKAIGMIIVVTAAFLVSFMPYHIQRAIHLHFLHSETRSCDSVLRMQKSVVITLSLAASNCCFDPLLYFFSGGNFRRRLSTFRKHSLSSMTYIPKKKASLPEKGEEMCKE

[24] = target: P2Y purinoceptor 6 (Rattus norvegicus) (UniProt Q63371); assay: Agonist activity at P2Y6 receptor in Wistar rat microglia assessed as increase in intracellular calcium concentration by ratiometric fura-2 fluorescence method; format: functional, cell-based
Method in brief: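 Rat primary cultured microglia loaded with Fura-2. The rise in [Ca2+]i is read as the change in the 340/380 nm fluorescence ratio. UDP is applied over a concentration range, and the fraction of responding cells is also scored.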

[25] = target: P2Y purinoceptor 6 (Rattus norvegicus) (UniProt Q63371); assay: Activity at P2Y6 receptor in Wistar rat microglia assessed as inhibition of intracellular calcium concentration at 100 uM after 600 secs by ratiometric fura-2 fluorescence method in presence of thapsigargin; format: functional, cell-based
Method in brief: as §7

[26] = target: P2Y purinoceptor 6 (Rattus norvegicus) (UniProt Q63371); assay: Activity at P2Y6 receptor in Wistar rat microglia assessed as inhibition of intracellular calcium concentration at 100 uM after 300 secs by ratiometric fura-2 fluorescence method in presence of U73122; format: functional, cell-based
Method in brief: as §7

[27] = target: P2Y purinoceptor 6 (Rattus norvegicus) (UniProt Q63371); assay: Activity at P2Y6 receptor in Wistar rat microglia assessed as inhibition of intracellular calcium concentration at 100 uM by ratiometric fura-2 fluorescence method in presence of reactive blue 2; format: functional, cell-based
Method in brief: as §7

[28] = target: P2Y purinoceptor 6 (Rattus norvegicus) (UniProt Q63371); assay: Activity at P2Y6 receptor in Wistar rat microglia assessed as inhibition of intracellular calcium concentration at 100 uM by ratiometric fura-2 fluorescence method in presence of MRS2578; format: functional, cell-based
Method in brief: as §7

Microglia [29] = assay: Reversal of drug-induced phagocytosis in Wistar rat microglia at 100 uM in presence of MRS2578; format: functional
Method in brief: as §5

Microglia [30] = assay: Induction of phagocytosis in Wistar rat microglia assessed as uptake of microspheres after 20 mins by FACS; format: functional, cell-based
Method in brief: as §4

Microglia [31] = assay: Reversal of drug-induced phagocytosis in Wistar rat microglia at 100 uM in presence of staurosporine; format: functional, cell-based
Method in brief: as §5

Microglia [32] = assay: Reversal of drug-induced phagocytosis in Wistar rat microglia at 100 uM in presence of U73122; format: functional, cell-based
Method in brief: as §5

Microglia [33] = assay: Effect on formation of F-actin aggregation in Wistar rat microglia at 100 uM after 5 mins; format: functional, cell-based
Method in brief: as §6

[34] = target: P2Y purinoceptor 6 (Rattus norvegicus) (UniProt Q63371); assay: Activity at P2Y6 receptor in Wistar rat microglia assessed as inhibition of intracellular calcium concentration at 100 uM after 600 secs by ratiometric fura-2 fluorescence method in presence of xestospongin C; format: functional, cell-based
Method in brief: as §7

Microglia [35] = assay: Reversal of drug-induced of phagocytosis in Wistar rat microglia at 100 uM in presence of reactive blue 2; format: functional
Method in brief: as §5

P2Y purinoceptor 6 (Rattus norvegicus), sequence (Q63371 whole entry): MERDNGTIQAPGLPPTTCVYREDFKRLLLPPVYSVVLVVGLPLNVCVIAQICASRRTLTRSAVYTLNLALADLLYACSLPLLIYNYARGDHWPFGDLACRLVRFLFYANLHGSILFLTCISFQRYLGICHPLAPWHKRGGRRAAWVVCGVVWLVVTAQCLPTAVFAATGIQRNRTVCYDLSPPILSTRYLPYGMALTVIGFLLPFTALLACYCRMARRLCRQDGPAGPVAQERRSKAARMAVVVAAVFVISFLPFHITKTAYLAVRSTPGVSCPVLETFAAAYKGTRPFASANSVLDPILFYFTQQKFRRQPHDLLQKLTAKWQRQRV

C=C(C)[C@H]1CN[C@H](C(=O)O)[C@H]1CC(=O)O [KAINIC ACID]
Activity (Neuron [1]): 10.5 µM
Activity (Hippocampus [2]): Active
Activity (Hippocampus [3]): Active
Activity (Hippocampus [4]): Active
Activity (Neuron [5]): tde
Activity (Microglia [6]): Active
Activity (Microglia [7]): Active
Activity (Hippocampus [8]): Active
Activity (Rattus norvegicus): Active
Activity (Astrocyte): inactive
Activity (Neuron [9]): Active
Activity (Neuron [10]): inactive
Activity (Hippocampus [11]): Active
Activity (Microglia [12]): Active

Nc1ncnc2c1ncn2[C@@H]1O[C@H](COP(=O)(O)OP(=O)(O)O)[C@@H](O)[C@H]1O [ADENOSINE DIPHOSPHATE]
Activity [13]: 0.3%

Nc1ncnc2c1ncn2[C@@H]1O[C@H](COP(=O)(O)OP(=O)(O)OP(=O)(O)O)[C@@H](O)[C@H]1O
Activity [14]: Active
Activity [15]: Active

O=c1ccn([C@@H]2O[C@H](COP(=O)(O)OP(=O)(O)O)[C@@H](O)[C@H]2O)c(=O)[nH]1
Activity (Microglia [16]): Active
Activity (Microglia [17]): Active
Activity (Microglia [18]): Active
Activity (Microglia [19]): Active
Activity [20]: Active
Activity [21]: inactive
Activity [15]: inactive
Activity (Microglia [22]): Active
Activity [23]: Active
Activity [24]: Dose-dependent effect
Activity [25]: Active
Activity [26]: Active
Activity [27]: Active
Activity [28]: Active
Activity (Microglia [29]): Active
Activity (Microglia [30]): Dose-dependent effect
Activity (Microglia [31]): Active
Activity (Microglia [32]): Active
Activity (Microglia [33]): Active
Activity [34]: Active
Activity (Microglia [35]): Active

Nc1nc2c(ncn2[C@@H]2O[C@H](COP(=O)(O)OP(=O)(O)O)[C@@H](O)[C@H]2O)c(=O)[nH]1
Activity [13]: 49.7%
